Out of some 330,000 compounds screened, about 1,100 (0.33%) were called active. This excerpt belongs to a sample that is enriched for actives. Unmarked numbers belong to inactive results.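 The calls were made as follows: active = mean inhibition over replicate wells above about 20% (limit read from the data); inactive = the rest.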

Chain of Ubiquitin carboxyl-terminal hydrolase isozyme L5 (Homo sapiens) (Q9Y5K5 whole entry, looked up): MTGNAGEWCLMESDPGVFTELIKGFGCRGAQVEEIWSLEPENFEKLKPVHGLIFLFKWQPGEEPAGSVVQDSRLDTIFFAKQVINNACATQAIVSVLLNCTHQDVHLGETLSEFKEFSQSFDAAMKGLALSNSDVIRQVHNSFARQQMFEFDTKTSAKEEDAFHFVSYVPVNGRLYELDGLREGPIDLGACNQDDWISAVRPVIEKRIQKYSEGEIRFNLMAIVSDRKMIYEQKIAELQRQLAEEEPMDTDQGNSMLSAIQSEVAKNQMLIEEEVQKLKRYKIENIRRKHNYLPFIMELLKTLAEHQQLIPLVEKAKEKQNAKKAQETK

In this assay the target is Ubiquitin carboxyl-terminal hydrolase isozyme L5 (Homo sapiens) (UniProt Q9Y5K5). Put plainly: proteasome-bound UCH37 DUB activity blockers – biochemical, Ub-AMC cleavage, fluorescence, primary screen (AID 588478).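 Also: 0% = compound-free wells with enzyme and 100% = wells lacking proteasome.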 The settings on record: purified proteasome/UCH37, Ub-AMC cleavage fluorescence; hits give high values; concentration not given here. The essentials: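 Material: Human UCH37 enzyme supplied as purified proteasome complex | Schedule: 30 min preincubation with enzyme, 25 min cleavage at room temperature | Detection: AMC fluorescence 355/460 nm | Measure: % inhibition of Ub-AMC cleavage fluorescence | Controls: Wells without proteasome as full block, compound-free enzyme plus substrate as uninhibited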
`CCOC(=O)c1cccc(NC(=O)c2ccc(F)cc2F)c1`: the inhibition was 24.8% (active).
`CCC(=NNC(=O)Cc1ccc(Br)cc1)c1cccs1`: the inhibition is 0.706%.
As to `O=C(N[C@@H](Cc1ccccc1)C(=O)OCc1ccccc1)c1nc[nH]c1C(=O)N[C@@H](Cc1ccccc1)C(=O)OCc1ccccc1`, the inhibition was 31.8% (active).
Turning to `CC(=NNc1ccccc1)c1c(O)cc(C)oc1=O`, the inhibition is 2.24%.
`Cc1cc(=O)n2nc(N3CCC(C(=O)Nc4c(F)c(F)c(F)c(F)c4F)CC3)sc2n1`: the inhibition is -5.44%.
On to `C=CCN1C(=O)c2ccc(C(=O)N3CCC(C(=O)OCC)CC3)cc2C1=O`, for which the inhibition is -0.969%.
In the case of `COc1ccc(CCNC(=O)C2CCN(c3nn4c(=O)cc(C)nc4s3)CC2)cc1OC` it was 27.9% (active); in that of `CC(=O)OC[C@H]1O[C@@H](ON=C[C@@H](C)[C@H](OCc2ccccc2)C(C)C)[C@H](OC(C)=O)[C@@H](OC(C)=O)[C@@H]1OC(C)=O`, 1.03%; in that of `CCOc1cc(C=NO)ccc1OS(=O)(=O)c1ccc(C)cc1`, -0.715%.
Take `Cc1cc(C)c[n+](-c2[nH]c(=O)sc2C=NNC([S-])=Nc2ccccc2)c1`: the inhibition was 23% (active).
In the case of `N#Cc1c2c(c(-c3ccccc3)[nH]c1=O)CCCC2` it was -49.7%; in that of `S=c1[nH]nc(-c2ccccc2)n1N=Cc1ccc(-c2ccccc2Cl)o1`, 5.56%.
For the compound `O=C(O)c1ccc2c(c1)C(=O)N(NC(=O)c1ccc(O)cc1)C2=O`, the inhibition is 7.31%.
As to `CCC1SC(C)CC(=NNC(N)=O)C1C` (stereo not given), the inhibition was 1.74%.
For `O=C(c1ccc2c(c1)OCO2)N1CCN(C(=O)c2ccco2)CC1`, the inhibition was 0.962%.
Take `COc1cccc(C=NNc2cc(-n3nc(C)cc3-c3ccccc3)ncn2)c1O`: the inhibition is 3.24%.
On to `CC(=NNc1ccccc1C(=O)O)c1cccs1`, for which the inhibition was 10.1%.
Turning to `CCN(CC)CCCC(C)n1c2nc(=O)[nH]c(=O)c-2nc2cc(Cl)ccc21` (stereo not given), the inhibition was 76% (active).
Take `O=C(NC1CCCCC1)c1ccc(-c2ccc(Cl)cc2)o1`: the inhibition is 1.6%.
`COc1ccc(C(=O)COC(=O)c2ccc([N+](=O)[O-])s2)cc1OC`: the inhibition is 4.79%.
For the compound `O=C(OCC(=O)N1CCN(c2ccccc2)CC1)c1ccc([N+](=O)[O-])s1`, the inhibition was 61.3% (active).
With `O=C(/C=C/c1ccc(N2CCOCC2)cc1)c1ccccc1`, the inhibition is -0.318%.
Consider `CCN1C[C@@H]2[C@@H]3C(=O)N(Cc4ccccc4)C(=O)[C@@H]3[C@](Cc3ccccc3)(C(=O)OC)N2C1=NC1CCCCC1`, for which the inhibition was -0.224%.
As for `COc1cc(C(C(=O)NC2CCCC2)N(C(=O)c2ccco2)c2ccccc2C(C)=O)cc(OC)c1OC` (stereo not given), the inhibition is 4.15%.
In the case of `CC(C)CC[n+]1ccn(C2=C([O-])c3ccccc3C(=O)/C2=N\S(=O)(=O)c2ccccc2)c1` it was 32.4% (active); in that of `Cc1cc(C=NO)c(C)n1-c1ccccc1`, -2.23%.
For `COc1cccc(/C=C/C(=O)OCC(=O)N2CCN(c3ccccc3)CC2)c1`, the inhibition was -11.1%.
With `CC1(C)CC(=O)CC(=NNC(=O)c2ccc(-c3ccccc3)cc2)C1`, the inhibition is 3.09%.
In the case of `O=C(c1ccccc1)N1CCC(CC2CC(c3ccc(Cl)cc3)=NO2)(C(=O)NCC2CCCCC2)CC1` (stereo not given) it was 22.5% (active); in that of `N#C/C(=C\c1ccc(N2CCOCC2)o1)C(=O)N1CCOCC1`, 15.4%.
For `CCN(CC)CCn1c2ccc(Cl)cc2c2nc(C)sc21`, the inhibition was 7.52%.
In the case of `CC(=O)N1C(=O)/C(=C2\SC(=S)N(NC(=O)c3ccc(O)cc3)C2=O)c2ccccc21` it was 40.9% (active); in that of `O=C(O)c1ccc2c(c1)C(=O)N(c1ccc(/C=C/C(=O)c3ccccc3)cc1)C2=O`, 8.59%.
Consider `O=[N+]([O-])c1cc(S(=O)(=O)N2CCCC2)ccc1NN=Cc1cccnc1`, for which the inhibition was 3.11%.
`COC(=O)[C@H](Cc1ccccc1)NC(=O)[C@@H]1C[C@H]1[C@@H](NC(=O)OCc1ccccc1)c1ccccc1`: the inhibition was 1.36%.
`COC(=O)[C@H](C)[C@H]1C[C@]1(C)[C@H](NC(=O)OCc1ccccc1)c1ccccc1`: the inhibition was 31% (active).
On to `C=CCc1c(C)nc(-c2ccccc2)nc1NN=C(C)c1ccc(N)cc1`, for which the inhibition was 5.32%.
Regarding `CCOC(=O)N1CCN(C(=O)Cc2ccc(-n3c(=S)[nH]c4ccccc4c3=O)cc2)CC1`, the inhibition is 2.68%.
Consider `O=c1[nH]n2c(=O)c3c([nH]c2c1N=Nc1ccccc1)CCC3`, for which the inhibition was 22.1% (active).
For the compound `N#CC(=NNc1cc(Cl)cc(Cl)c1)c1nnc2n1CCCCC2`, the inhibition is 3.3%.
The same measure for `CC(C)NC(=O)/C(C#N)=C\c1ccc(N(C)C)c(Br)c1`: 35.8% (active).
For the compound `O=C(CCCCO)CCCCCCCCC1NC(CO)C(O)C1O[C@@H]1OC(CO)C(O)C(O)C1O` (stereo not given in full), the inhibition was 1.76%.
With `CC(CC(C)(C)c1ccccc1)=NNS(=O)(=O)c1ccccc1`, the inhibition was 3.32%.
Turning to `COc1ccc(C2/C(=C(/O)c3ccccc3)C(=O)C(=O)N2c2ncccn2)cc1OC` (stereo not given), the inhibition was 7.11%.
Take `CCOC(=O)C1=C(C)N=c2sc(=Cc3ccncc3)c(=O)n2C1c1ccc2c(c1)OCO2` (stereo not given): the inhibition is -0.871%.
For the compound `O=C(NC(Cc1c[nH]c2ccccc12)C(=O)NN=Cc1ccc(Br)cc1)c1cccs1` (stereo not given), the inhibition is 0.851%.
The same measure for `O=C(CN1C(=O)c2ccccc2S1(=O)=O)NC1CCCCC1`: 0.614%.
In the case of `Cc1nn(-c2ccccc2)c(Cl)c1C=NO` it was 1.54%; in that of `COc1ccc(S(=O)(=O)/N=C2\C=C(NS(=O)(=O)c3ccccc3)C(=O)c3ccccc32)cc1`, 39.6% (active).
For `CCCOc1ccc(CNC(=O)C2CCN(c3nn4c(=O)cc(C)nc4s3)CC2)cc1`, the inhibition was 1.32%.
Consider `Cc1cc(C(=O)NN=C2CC(=O)CC(C)(C)C2)c2ccccc2n1`, for which the inhibition is 6.67%.
For `CCCCCCCNC(=O)C1(CC2CC(c3cccc(Br)c3)=NO2)CCN(C(=O)c2cc(OCC)c(OCC)c(OCC)c2)CC1` (stereo not given), the inhibition is 3.99%.
For the compound `CCOc1ccccc1C=c1sc2nc(-c3ccco3)nn2c1=O`, the inhibition is 3.89%.
Turning to `CCN1C[C@@H]2[C@@H]3C(=O)N(C)C(=O)[C@@H]3[C@](C)(C1=O)N2C(=O)c1ccccc1`, the inhibition was 1.29%.
For `Cc1ccc(N2C(=O)CC(Sc3ncn[nH]3)C2=O)cc1` (stereo not given), the inhibition is 5.88%.
As for `C(=NNc1nc(N2CCOCC2)nc(N2CCOCC2)n1)c1cccnc1`, the inhibition was 2.78%.
In the case of `Cc1cc(=O)oc2c3c(ccc12)OCC3=NN` it was -22.9%; in that of `CCOC(=O)c1c(C)nc(-c2ccccc2)nc1NC(=O)C(C)C`, 2.52%; in that of `CC(=NNC(=O)c1ccc2c(c1)OCO2)c1ccc(O)cc1`, 3.15%.
Turning to `COc1nc(N(C)C)nc(N2CC(=O)N(CCNS(=O)(=O)c3ccc(C)cc3)C2=N)n1`, the inhibition is -1.6%.
`COc1nc(Oc2ccc(=O)n(C)n2)nc(N(C)C)n1`: the inhibition is 29.8% (active).
Regarding `Oc1ccc(N=Nc2nccs2)c(O)c1`, the inhibition is 24.4% (active).
As for `CC(=NNC(=O)Cc1c(Cl)cccc1Cl)c1cccnc1`, the inhibition is 4.49%.
For the compound `N#Cc1ccc(OCC(=O)NN=C2CC(c3ccccc3)Oc3ccccc32)cc1` (stereo not given), the inhibition is 6.87%.
As to `CC(C)(C)c1ccc(OCc2ccc(C(=O)NN=C3CC4CC=CC34)cc2)cc1` (stereo not given), the inhibition was 2.62%.
Turning to `Cn1cc([N+](=O)[O-])c(C(=O)NN=Cc2ccc([N+](=O)[O-])cc2)n1`, the inhibition is 11.9%.
With `Cc1cc(Nc2ccc(C(=O)N3CCCCC3)cc2)c2cccc(C)c2n1`, the inhibition is 7.53%.
In the case of `CC(=O)n1cc(C=NNC(=O)c2ccc(Cl)cc2)c2ccccc21` it was 2.16%; in that of `CCC(=O)Nc1ccc(C(=O)N2CCN(C(=O)c3ccco3)CC2)cc1`, 31.4% (active).
In the case of `CCOc1cc(C=NNC(=O)C(N)=O)cc(Br)c1O` it was 13.3%.
For the compound `COc1ccc(C=NNC(=O)CSc2ccccn2)cc1OC`, the inhibition is 5.41%.
In the case of `COC(=O)c1ccc(C=NOCC(=O)NC2CCCCCCC2)cc1`, the inhibition is 0.759%.
Consider `COc1cc(NS(=O)(=O)c2ccc(NC(=O)c3ccc([N+](=O)[O-])cc3)cc2)ncn1`, for which the inhibition is 4.65%.
For the compound `CC(OC(=O)c1ccc(Cl)cc1O)C(=O)NCCC1=CCCCC1` (stereo not given), the inhibition was -2.32%.
Consider `COc1ccccc1C=NNc1cc(C)nc2ccc(C)cc12`, for which the inhibition was -45.9%.
As for `Cc1cc(C)c(COc2ccc(C=Nn3c(C)n[nH]c3=S)cc2)c(C)c1`, the inhibition is 2.64%.
Turning to `COc1ccc(C(=O)OCC(=O)Nc2ccc3[nH]c(=O)[nH]c3c2)c(OC)c1OC`, the inhibition was 0.187%.
As to `O=C(NN=Cc1cccnc1)c1cccc(N2CCCC2=O)c1`, the inhibition was 2.39%.
On to `COCc1c(C)cc(C)c(C=NO)c1C`, for which the inhibition is 3.47%.
In the case of `Cc1oc(N=Cc2cccc([N+](=O)[O-])c2)c(C#N)c1C`, the inhibition is 4.11%.
With `C(=NNc1nc(-c2ccccc2)cs1)c1cccs1`, the inhibition was -0.256%.
As to `CCOc1cc(C=NNC(=O)C(=O)N2CCCC2)ccc1O`, the inhibition was 7.79%.
The same measure for `Cc1[nH]c2ccccc2c1C=NNC(=O)CCC(=O)NCc1ccccc1`: 2.82%.
The same measure for `COC(=O)NN=C(C)c1cccs1`: 2.45%; for `O=C(NC1CCCC1)C(c1ccc(N2CCOCC2)cc1)N(C(=O)c1ccco1)c1ccccc1F` (stereo not given): 38.4% (active).
For the compound `N#C/C(=C/c1ccc(N2CCCCC2)o1)C(=O)NCCc1c[nH]c2ccccc12`, the inhibition is 11.5%.
With `COc1ccccc1/C=C/C=NN1CCN(Cc2ccc(Cl)cc2)CC1`, the inhibition is 5.57%.
In the case of `Cc1[nH][nH]c(=O)c1C(c1ccc(-c2ccc(Cl)cc2)o1)c1c(C)[nH][nH]c1=O` it was 42.6% (active); in that of `CC(C)(C)OC(=O)CNC(=O)c1[nH]cnc1C(=O)N[C@@H](Cc1ccccc1)C(=O)OCc1ccccc1`, 0.224%; in that of `COc1ccc(/C(O)=C2/C(=O)C(=O)N(CCCN(C)C)C2c2ccccc2)cc1OC` (stereo not given), 8.49%.
Consider `CN(CC(=O)Nc1ccc(F)cc1)C(=O)c1ccc(-c2ccc(Cl)cc2)o1`, for which the inhibition is -0.892%.
On to `CCN1/C(=C\c2ccc3ccccc3[n+]2CC)Sc2cc(C)ccc21`, for which the inhibition was 4.94%.
As for `CCN(CC)C(=O)c1nc[nH]c1C(=O)N(C)Cc1ccccc1`, the inhibition was 26.1% (active).
On to `COc1cccc(C2/C(=C(/O)c3ccc(F)cc3)C(=O)C(=O)N2CCN(C)C)c1` (stereo not given), for which the inhibition was 26.3% (active).
For `C#CCOCCOCCOCCNc1nc(N2CCN(C(=O)[C@H](C(C)C)n3cc(CCO)nn3)CC2)nc(N2CCN(C(=O)[C@H](C(C)C)n3cc(CCO)nn3)CC2)n1`, the inhibition is 0.233%.

Broadly, the inhibition is the change of the read-out against control, counted positive when it falls.

The values above are taken from PubChem BioAssay AID588478 (ICCB-Longwood Screening Facility, Harvard Medical School, 2011).
